# Experimental data pooled from the literature.
# Target: Casein kinase I isoform gamma-2 (CSNK1G2, Homo sapiens, UniProt P78368)
Compound,read-out,method,concentration,remaining binding [%]
O=C(c1ccc(Nc2ncc(Cl)c(-c3cc4ccccc4s3)n2)cc1)N1CCC(N2CCCC2)CC1,binding,competition with immobilised ligand,1 µM,100
CCN1CCN(Cc2ccc(C(=O)Nc3ccc(C)c(Oc4ccc5c(c4)CC(=O)N5)c3)cc2C(F)(F)F)CC1,binding,competition with immobilised ligand,1 µM,100
CNC(=O)[C@@H]1CC[C@@H](n2c(-c3ccc4cnccc4c3)nc3ccc(C(=O)NCc4cccc(C(N)=O)c4)cc32)C1,binding,competition with immobilised ligand,1 µM,97
C[C@H]1CCN(c2nccc(-c3cnn4ncccc34)n2)C1,binding,,1 µM,64
O=C1CCc2cc(Nc3cc(OC4CCOCC4)c([N+](=O)[O-])cc3Cl)ccc2N1,cell-free assay,competition with immobilised ligand,1 µM,88
F[C@@H]1CCN(c2nccc(-c3cnn4ncccc34)n2)C1,binding,,1 µM,74
CCS(=O)(=O)c1cc2cc(C[C@](O)(CC(C)(C)c3ccc(F)cc3C(N)=O)C(F)(F)F)[nH]c2cn1,cell-free assay,competition with immobilised ligand,1 µM,93
CN(C)c1nccc(-c2cnn3ncccc23)n1,binding,,1 µM,85
O=C(c1ccc(Nc2ncc(Cl)c(-c3ccc(Cl)s3)n2)cc1)N1CCC(N2CCCC2)CC1,binding,competition with immobilised ligand,1 µM,100
COc1cnc(Nc2cccc(S(N)(=O)=O)c2)nc1N1CCN(c2ccccc2)CC1,binding,competition with immobilised ligand,1 µM,100
N#Cc1ccccc1CSc1nnc2c(n1)[nH]c1ccccc12,binding,competition with immobilised ligand,10 µM,81
O=C(N1CCS(=O)(=O)CC1)N1C[C@H](c2ccc(OC(F)(F)F)cc2)C[C@H](c2nc(C3CC3)no2)C1,cell-free assay,competition with immobilised ligand,1 µM,89
CN(C)c1nccc(-c2cnc3ncccn23)n1,binding,,1 µM,89
Cc1cnc(Nc2ccc(C(=O)N3CCC(N4CCCC4)CC3)cc2)nc1-c1cc2ccccc2s1,binding,competition with immobilised ligand,1 µM,100
Cn1cc(Cl)c2c(Oc3c(F)cc(Nc4cc(Cl)nc(N)n4)cc3F)ccnc21,cell-free assay,competition with immobilised ligand,0.1 µM,83
N[C@H]1CCN(c2nccc(-c3cnn4ncccc34)n2)C1,binding,,1 µM,98
COc1ccc2c(c1)O[C@@H](c1ccc(OC)c(OC)c1)C[C@H]2NC(=O)C1(c2ccc3c(c2)OC(F)(F)O3)CC1,cell-free assay,competition with immobilised ligand,1 µM,88
c1cnn2ncc(-c3ccnc(N4CCC45COC5)n3)c2c1,binding,,1 µM,77
CC(C)(C)c1ccc(-c2nc(CBr)nn2-c2cccc(O)c2)cc1,cell-free assay,competition with immobilised ligand,10 µM,93
Cc1c(C(=O)O)cc(-c2ccc(C3CCNCC3)cc2)c2ccc(-c3ccc(C(F)(F)F)cc3)cc12,cell-free assay,competition with immobilised ligand,1 µM,100
O=C(Nc1c[nH]nc1C(=O)NC1CCNCC1)c1cc(F)cc(F)c1,binding,competition with immobilised ligand,1 µM,100
